Screening results as filed in PubChem BioAssay.
Sampled rows, rich in hits. Any-hit rate of the full collection: about 3.8%.
Kir21 block: blocks the mouse Kir2.1 inward-rectifier potassium channel. P35561. B-score at 10 µM. HEK293-Kir2.1, FluxOR thallium flux fluorescence; hits give low values. hit rate 0.85% among 310,000;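 active means fluorescence ratio B-score at or below minus 3 SD of library scores, with starting-brightness B-score within 2 SD, cut at about -4.2 in these data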;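 further: channel flux triggered by added potassium and thallium sulfate stimulus; B-score of peak minus minimum fluorescence over baseline after thallium stimulus; more negative B-score means stronger Kir2.1 block with less thallium influx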
KCNK3 block: human KCNK3 channel inhibition, primary screen; CHO-KCNK3 thallium flux, FluxOR fluorescence; hits give low values; B-score at 10 µM; hit rate 0.84% among 340,000;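 active means B-score under library mean minus 4 SD, starting fluorescence ratio at most library mean plus 5 SD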;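 further: more negative B-score means stronger inhibition of thallium flux through KCNK3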
hERG protect: shields human hERG channel from block by proarrhythmic agents; Q12809; CHO-hERG, FluxOR thallium flux, dofetilide IC70 present; activation (rescue from dofetilide block), less the hit threshold, % at 10 µM; hit rate 0.51% among 310,000;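 active means activation above the mean of controls blocked by dofetilide plus 5 SD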;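 further: thallium influx through hERG after potassium depolarization seen as dye fluorescence rise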
KCNK9 block: inhibitors of human KCNK9 two-pore domain potassium channel | Q9NPC2 | HEK293 KCNK9, FluxOR thallium flux fluorescence; hits give low values | B-score at 10 µM | hit rate 1.2% among 310,000 | AID 488922;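 active means ratio B-score over 3 SD below the library mean, with starting fluorescence within 5 SD of its mean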;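 further: negative B-score means less thallium flux so channel inhibition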
Target sequence (Q9NPC2 whole entry, looked up, the tested form may be a part): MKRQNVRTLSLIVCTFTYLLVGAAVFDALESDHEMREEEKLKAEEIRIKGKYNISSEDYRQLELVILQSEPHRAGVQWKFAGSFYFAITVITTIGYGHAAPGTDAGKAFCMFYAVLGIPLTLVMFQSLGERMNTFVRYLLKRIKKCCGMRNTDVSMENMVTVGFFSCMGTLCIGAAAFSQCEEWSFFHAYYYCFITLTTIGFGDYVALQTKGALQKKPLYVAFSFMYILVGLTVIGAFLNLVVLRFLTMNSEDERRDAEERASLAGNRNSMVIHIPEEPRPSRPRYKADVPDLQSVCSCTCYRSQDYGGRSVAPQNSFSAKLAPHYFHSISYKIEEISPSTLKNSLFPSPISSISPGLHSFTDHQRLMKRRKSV
KCNQ1 act: human KCNQ1 channel potentiation or activation; B-score at 10 µM; hit rate 0.35% among 310,000; CHO-K1 KCNQ1, thallium flux FluxOR fluorescence; hits give high values; P51787; AID 2648;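 active means fluorescence ratio B-score, a plate-corrected score, at least three library SD, with initial intensity B-score within 5 SD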
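Assay system: stable KCNQ1 CHO-K1 line; medium: assay buffer, equal DMSO in all wells; timing: 90 min dye loading and 20 min compound exposure, both at room temperature; technique: kinetic FluxOR thallium fluorescence, 10-s 1-Hz baseline, 110-s post-stimulus read; read-out basis: B score of baseline-normalized fluorescence ratio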
KCNQ1 block: human KCNQ1 channel inhibition. B-score at 10 µM. P51787. CHO-K1 KCNQ1, FluxOR thallium flux fluorescence; hits give high values. hit rate 1.3% among 310,000;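 active means compounds whose thallium flux B-score, printed positive for inhibition, exceeds three library SD while starting fluorescence stays within three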;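 further: channel opened by potassium depolarization with thallium stimulus after 20 min compound exposure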
Large screens that a line does not name were inactive.

COc1ccc(OCC(O)Cn2c(=N)n(Cc3ccccc3)c3ccccc32)cc1 (stereo unspecified)	Kir21 block -7.33
COC(=O)c1c(C)nc(C)c(C(=O)OC)c1-c1cccs1	hERG protect 8.1
S=c1[nH]nc(COc2ccccc2)n1/N=C/c1ccc(Cl)c(Cl)c1	none
CC[C@H](C)[C@@H](CNC)NC[C@@H](Cc1ccc(O)cc1)NCC(C)(C)C	none
CCOc1cnn(Cc2ccccc2)c(=O)c1SCc1ccccc1	none
NC(=O)CC(NC(=O)Cc1cccc2ccccc12)c1ccc(NCCOc2ccccc2)c([N+](=O)[O-])c1 (stereo unspecified)	none
CCn1c(-c2ccccc2)c(C(=O)CCl)c2ccccc21	none
CCOc1cc(CNCCO)cc(Br)c1OCc1ccccc1Cl	Kir21 block -9
O=c1cc(CNc2cc(C(F)(F)F)cc(C(F)(F)F)c2)nc2sccn12	KCNK9 block -7.4
COc1ccc(NC(=O)c2sccc2OS(=O)(=O)N(C)C)cc1	none
O=C(Nc1nc2n(n1)C(c1ccc(Cl)cc1)CC(c1ccc(Cl)cc1)N2)c1ccco1 (stereo unspecified)	KCNK9 block -7.7 (no result: KCNK3 block)
CC(C)Cn1nc(NC(=O)c2cccs2)c2cc3ccccc3nc21	KCNK9 block -7
Cc1ccc(C)c(NC(=O)c2ccccc2C(=O)c2ccccc2)c1	KCNK9 block -10 (no result: KCNK3 block)
Cc1cccc(NC(=S)NC(=O)c2ccco2)c1C	hERG protect 22.1, KCNQ1 act 33
Cc1ccc(S(=O)(=O)Cc2cc(F)c([N+](=O)[O-])cc2[N+](=O)[O-])cc1	KCNK3 block -10
c1ccc(CCNCCOc2ccccc2)cc1	none
CC1CCCC/C1=N/Nc1ccc([N+](=O)[O-])cc1[N+](=O)[O-] (stereo unspecified)	none
Cc1cc(C)c2nc(Nc3nc(-c4ccccc4)cc(=O)[nH]3)nc(C)c2c1	none
CCn1c(SCC(=O)OCc2ccccc2)nnc1-c1ccco1	Kir21 block -5.9
Cc1nc(SCC(=O)NCCc2ccc(Cl)cc2)nc(C)c1C	Kir21 block -5
CCC(C)(C)c1ccc(OCCCC[n+]2ccccc2)c(C(C)(C)CC)c1	none
Cc1ccc(C(C)C)c(OCCNS(C)(=O)=O)c1	none
COc1ccc(C[C@H]2CN3C(=NC[C@H]3Cc3ccccc3)N2CCNC(=O)CCC2CCCCC2)cc1	Kir21 block -6.11
COc1ccc(CCNC(=O)C2CCC(C(C)(C)C)CC2)cc1OC (stereo unspecified)	Kir21 block -9.1
Cc1c(C(=O)N2CCCC2)c(S(=O)(=O)Nc2ccccc2)c(C)n1C	none
O=C(Nc1nc2c(Br)cc(Br)cc2c(=O)s1)C1CCC1	hERG protect 5.9
COc1cccc2c1OCC(CN1CCN(Cc3ccccc3F)C(CCO)C1)=C2 (stereo unspecified)	none
Cc1ccc(NC(=O)CN2C(=O)S/C(=C\c3ccc(-c4cccc(C(=O)O)c4C)o3)C2=O)cc1	hERG protect 15 (no result: KCNK3 block)
COC(=O)c1ccc(COc2ccccc2/C=C(\C#N)C(=O)Nc2ccccc2C)cc1	none
CCCn1c(N)c(N(CCOC)C(=O)c2cccc(F)c2)c(=O)[nH]c1=O	none
Fc1cccc(NCCc2c[nH]c3ccccc23)n1	none
Oc1ccccc1CNc1cccc2cccnc12	KCNK9 block -7.29
COc1cc(CNCc2ccccc2Cl)ccc1OCC(=O)NC1CCCCC1	Kir21 block -4.74
COc1ccc(N2CCN(S(=O)(=O)c3ccc4oc(=O)ccc4c3)CC2)cc1	none
N#CC1=C(N)NC(SCC(=O)Nc2ccc(Br)cc2)=C(C#N)C12CCCCC2	KCNQ1 block 9
Cc1ccccc1NS(=O)(=O)c1cc(C(=O)Nc2ccccc2-c2ccccc2)ccc1Cl	KCNK9 block -7.2
COc1ccc(-c2[nH]c(-c3ccc(C(=O)O)cc3)nc2-c2ccccc2)cc1	none
COc1ccc(N(CC(=O)NCc2ccc(Cl)cc2)S(=O)(=O)c2c(C)noc2C)cc1	none
Cc1[nH]n(-c2ccc(Cl)cc2)c(=O)c1/C=N/c1nnc(-c2ccccc2)s1	hERG protect 87.5, KCNQ1 act 9
O=[N+]([O-])c1cccc(-c2ccc(C(=S)N3CCOCC3)o2)c1	none
CN(C1=C(N2CCCCC2)C(=O)c2ccccc2C1=O)c1ccccc1	KCNK9 block -14.9
CCOC(=O)c1cc(-c2ccccc2)sc1NC(=O)C(C)(C)C	none
CCOC(=O)C1(Cc2cccc(F)c2)CCN(C(=O)Cc2cccnc2)CC1	none
CNCCC(Oc1ccc(C(F)(F)F)cc1)c1ccccc1 (stereo unspecified)	none (no result: hERG protect)
CC(C)c1ccc(NC(=S)N(C)CCc2ccccn2)cc1	hERG protect 29
CC1(C)CC(=O)N(c2cccc(Cl)c2)C(=O)C1	none
CCC(=O)Oc1ccc(C(=O)Nc2ccc([N+](=O)[O-])cc2)cc1	none
COc1ccc(S(=O)(=O)N(C)CC(=O)NCc2cccnc2)cc1Cl	none
COc1ccccc1C1CCN(Cc2ccccc2)CC1	none
COc1cccc(C=NCCCN=Cc2cccc(OC)c2O)c1O	hERG protect 5.7
Cc1cc2c(=Cc3ccc(N(C)C)cc3)c3ccccc3n2[n+]1C	KCNK3 block -10 (no result: Kir21 block, hERG protect, KCNK9 block, KCNQ1 act, KCNQ1 block)
CCN(CC)CCn1c(=N)n(CC(O)COc2cccc(C)c2)c2ccccc21 (stereo unspecified)	Kir21 block -7.93
O=C(NC(=S)N1CCCc2ccccc21)c1ccc([N+](=O)[O-])cc1	none
COC(=O)C1=C(C(=O)OC)[C@@H]2N(Cc3ccccc3)c3ccccc3[C@@]23C[C@@H](C(=O)OC)N(C(=O)C2CCC2)C3=N1	KCNK9 block -7.7 (no result: KCNK3 block)
OC1(c2ccc(Cl)cc2)CCN(Cc2c[nH]c3ccccc23)CC1	Kir21 block -6.8
C/C=C/C=C/[C@H]1Cc2cc(O)cc(O)c2O1	Kir21 block -4.3 (no result: KCNK3 block)
CC(=O)C1=C(C)NC(SCc2cccc3ccccc23)=C(C#N)C1c1ccco1 (stereo unspecified)	none
CCOc1cc(/C=N/Nc2ncc(C)c(=O)[nH]2)ccc1O	none
CC(NCCS(=O)(=O)c1ccc(Cl)cc1)c1cccc(Cl)c1 (stereo unspecified)	Kir21 block -13
CC(C)Cn1c(SCC(=O)c2ccc(Cl)s2)nnc1-c1ccco1	Kir21 block -9.4
COc1cccc(NC(=O)c2oc3ccccc3c2NC(=O)c2ccc3c(c2)OCO3)c1	KCNK9 block -7.9
COc1cc(NC(=O)c2cc(OC)c(OC)c(OC)c2)c2ncccc2c1	none (no result: Kir21 block, hERG protect, KCNK9 block, KCNQ1 act, KCNQ1 block)
